Assay results taken from ChEMBL document CHEMBL3046158, “Design, synthesis, and fungicidal activity of macrolactones and macrolactams with a sulfonamide side chain” (J Agric Food Chem, 2008).
≈ marks a conversion by molar mass, not a printed value.

Tested on: Rhizoctonia solani
Assay: Fungicidal activity against Rhizoctonia solani assessed as inhibition of mycelium growth by mycelium growth rate test
Assay type: functional, organism-based
In short: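 Mycelial growth rate test on Rhizoctonia solani. Inhibition rates measured at 100, 50, 25, 12.5 and 6.25 µg/mL.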

Structure (SMILES) | EC50 [µg/mL]
COC(=O)c1ccccc1S(=O)(=O)NC1CCCCCCCCCCC(=O)NCCC1 (configuration not stated) | 12.8 (≈ 28.3 µM)
CC1CCC(NS(=O)(=O)c2ccc(Cl)cc2)CCCCCCCCCCC(=O)O1 (configuration not stated) | 69.6 (≈ 157 µM)
O=C1CCCCCCCCCCC(NS(=O)(=O)c2cc(Cl)ccc2Cl)CCCO1 (configuration not stated) | 28.4 (≈ 61.1 µM)
Cc1ccc(S(=O)(=O)NCCN2CCCCCCCCCCCC2=O)cc1 | 8.8 (≈ 22.3 µM)
CC1CCC(NS(=O)(=O)c2cccc([N+](=O)[O-])c2)CCCCCCCCCCC(=O)O1 (configuration not stated) | 86 (≈ 189 µM)
O=C1CCCCCCCCCCC(NS(=O)(=O)c2cccc([N+](=O)[O-])c2)CCCN1 (configuration not stated) | 27.6 (≈ 62.8 µM)
O=C1CCCCCCCCCCC(NS(=O)(=O)c2ccccc2)CCCO1 (configuration not stated) | 2.4 (≈ 6.07 µM)
CC1CCC(NS(=O)(=O)c2cc(Cl)ccc2Cl)CCCCCCCCCCC(=O)O1 (configuration not stated) | 30 (≈ 62.7 µM)
COC(=O)c1ccccc1S(=O)(=O)NC1CCCCCCCCCCC(=O)OCCC1 (configuration not stated) | 20.9 (≈ 46.1 µM)
CC1CCC(NS(=O)(=O)c2ccccc2)CCCCCCCCCCC(=O)O1 (configuration not stated) | 51.3 (≈ 125 µM)
O=C1CCCCCCCCCCC(NS(=O)(=O)c2cccs2)CCCN1 (configuration not stated) | 18.3 (≈ 45.7 µM)
O=C1CCCCCCCCCCC(NS(=O)(=O)c2ccccc2)CCCN1 (configuration not stated) | 55.3 (≈ 140 µM)
O=C1CCCCCCCCCCC(NS(=O)(=O)c2ccccc2Cl)CCCN1 (configuration not stated) | 59.5 (≈ 139 µM)
O=C1CCCCCCCCCCC(NS(=O)(=O)c2cccc([N+](=O)[O-])c2)CCCO1 (configuration not stated) | 18.7 (≈ 42.4 µM)
O=C1CCCCCCCCCCC(NS(=O)(=O)c2cccs2)CCCO1 (configuration not stated) | 5.1 (≈ 12.7 µM)
CC1CCC(NS(=O)(=O)Cc2ccccc2)CCCCCCCCCCC(=O)O1 (configuration not stated) | 28.2 (≈ 66.6 µM)
Cc1ccc(S(=O)(=O)NC2CCCCCCCCCCC(=O)NCCC2)cc1 (configuration not stated) | 13.4 (≈ 32.8 µM)
O=C1CCCCCCCCCCC(NS(=O)(=O)c2ccc(Cl)cc2)CCCN1 (configuration not stated) | 19.6 (≈ 45.7 µM)
O=C1CCCCCCCCCCC(NS(=O)(=O)c2ccc(Cl)cc2)CCCO1 (configuration not stated) | 3.3 (≈ 7.67 µM)
CC1CCC(NS(=O)(=O)c2ccc(F)cc2)CCCCCCCCCCC(=O)O1 (configuration not stated) | 25.1 (≈ 58.7 µM)
CC1CCC(NS(=O)(=O)c2cccs2)CCCCCCCCCCC(=O)O1 (configuration not stated) | 20.3 (≈ 48.8 µM)

Structure (SMILES) | EC50 [µg/mL]
Cc1ccc(S(=O)(=O)NC2CCCCCCCCCCC(=O)OCCC2)cc1 (configuration not stated) | 3.7 (≈ 9.03 µM)
COC(=O)c1ccccc1S(=O)(=O)NC1CCCCCCCCCCC(=O)OC(C)CC1 (configuration not stated) | 53.4 (≈ 114 µM)
O=C1CCCCCCCCCCCN1CCNS(=O)(=O)c1cccc([N+](=O)[O-])c1 | 10.7 (≈ 25.1 µM)
CS(=O)(=O)NC1CCCCCCCCCCC(=O)OCCC1 (configuration not stated) | 12.2 (≈ 36.6 µM)
O=C1CCCCCCCCCCCN1CCNS(=O)(=O)c1cc(Cl)ccc1Cl | 5.3 (≈ 11.8 µM)
O=C1CCCCCCCCCCCN1CCNS(=O)(=O)c1ccc(Cl)cc1 | 18.7 (≈ 45.1 µM)
CS(=O)(=O)NC1CCCCCCCCCCC(=O)NCCC1 (configuration not stated) | 45.1 (≈ 136 µM)
O=C1CCCCCCCCCCC(NS(=O)(=O)c2ccccc2[N+](=O)[O-])CCCO1 (configuration not stated) | 22.3 (≈ 50.6 µM)
O=C1CCCCCCCCCCC(NS(=O)(=O)c2ccc(F)cc2)CCCO1 (configuration not stated) | 4.5 (≈ 10.9 µM)
CC1CCC(NS(=O)(=O)c2ccccc2[N+](=O)[O-])CCCCCCCCCCC(=O)O1 (configuration not stated) | 93.3 (≈ 205 µM)
CC1CCC(NS(C)(=O)=O)CCCCCCCCCCC(=O)O1 (configuration not stated) | 56.4 (≈ 162 µM)
O=C1CCCCCCCCCCC(NS(=O)(=O)c2ccccc2[N+](=O)[O-])CCCN1 (configuration not stated) | 21.5 (≈ 48.9 µM)
O=C1CCCCCCCCCCCN1CCNS(=O)(=O)c1ccccc1 | 11.6 (≈ 30.5 µM)
CC1CCC(NS(=O)(=O)c2ccccc2Cl)CCCCCCCCCCC(=O)O1 (configuration not stated) | 37.9 (≈ 85.4 µM)
O=C1CCCCCCCCCCC(NS(=O)(=O)Cc2ccccc2)CCCO1 (configuration not stated) | 52.4 (≈ 128 µM)
COC(=O)Nc1nc2ccccc2[nH]1 [CARBENDAZIM] | 1.5 (≈ 7.85 µM)
O=C1CCCCCCCCCCC(NS(=O)(=O)c2cc(Cl)ccc2Cl)CCCN1 (configuration not stated) | 30.4 (≈ 65.6 µM)
Cc1ccc(S(=O)(=O)NC2CCCCCCCCCCC(=O)OC(C)CC2)cc1 (configuration not stated) | 57 (≈ 135 µM)
O=C1CCCCCCCCCCC(NS(=O)(=O)c2ccccc2Cl)CCCO1 (configuration not stated) | 25 (≈ 58.1 µM)
O=C1CCCCCCCCCCC(NS(=O)(=O)c2ccc(F)cc2)CCCN1 (configuration not stated) | 36.7 (≈ 89 µM)
O=C1CCCCCCCCCCC(NS(=O)(=O)Cc2ccccc2)CCCN1 (configuration not stated) | 8.1 (≈ 19.8 µM)
